Laboratory results reported in ChEMBL document CHEMBL3352508, “Discovery and early clinical development of 2-{6-[2-(3,5-dichloro-4-pyridyl)acetyl]-2,3-dimethoxyphenoxy}-N-propylacetamide (LEO 29102), a soft-drug inhibitor of phosphodiesterase 4 for topical treatment of atopic dermatitis” (J Med Chem, 2014).
Converted amounts (≈) assume the structure as drawn.

How the values were obtained:
[1] = molecular target: 3',5'-cyclic-AMP phosphodiesterase 4D (Homo sapiens, UniProt Q08499); assay: Inhibition of human recombinant PDE4D after 1 hr by SPA in presence of radioactively labeled cAMP
Chain of 3',5'-cyclic-AMP phosphodiesterase 4D (Q08499 whole entry): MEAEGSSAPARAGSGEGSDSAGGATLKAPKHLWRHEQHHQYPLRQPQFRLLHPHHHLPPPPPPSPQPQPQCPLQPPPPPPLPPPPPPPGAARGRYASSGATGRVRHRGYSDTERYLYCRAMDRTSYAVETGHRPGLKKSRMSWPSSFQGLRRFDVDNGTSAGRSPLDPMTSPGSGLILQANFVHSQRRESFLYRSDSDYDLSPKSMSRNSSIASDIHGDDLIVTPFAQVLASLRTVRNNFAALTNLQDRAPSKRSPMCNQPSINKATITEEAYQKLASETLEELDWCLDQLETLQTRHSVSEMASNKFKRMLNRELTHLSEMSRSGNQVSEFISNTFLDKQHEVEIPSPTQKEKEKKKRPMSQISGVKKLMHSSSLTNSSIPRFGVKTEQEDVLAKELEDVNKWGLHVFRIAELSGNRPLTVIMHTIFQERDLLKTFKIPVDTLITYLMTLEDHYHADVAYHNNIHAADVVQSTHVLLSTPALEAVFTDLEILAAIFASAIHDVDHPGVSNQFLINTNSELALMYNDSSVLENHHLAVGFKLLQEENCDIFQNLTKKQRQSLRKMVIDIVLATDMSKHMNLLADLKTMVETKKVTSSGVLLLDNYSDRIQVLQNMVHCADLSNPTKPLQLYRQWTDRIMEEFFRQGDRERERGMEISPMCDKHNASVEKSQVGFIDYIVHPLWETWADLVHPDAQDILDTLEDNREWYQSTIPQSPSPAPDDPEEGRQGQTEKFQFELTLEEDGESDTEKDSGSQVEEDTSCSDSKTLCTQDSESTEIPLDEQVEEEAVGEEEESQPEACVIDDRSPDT
Procedure, shortened: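 Recombinant human PDE4D (NM_006203) incubated 1 h with test compound up to 10 μM, 1 × 10⁻⁵ M cAMP and 0.021 MBq radiolabelled cAMP tracer. Substrate cleavage read by binding of AMP product to SPA beads. IC₅₀ is the molar concentration giving 50% inhibition of cleavage relative to controls, reported as a range.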

[2] = tested on: PBMC; assay: Inhibition of LPS-induced TNFalpha release in human PBMC preincubated for 30 mins before LPS stimulation measured after 18 hrs by TR-FRET assay; format: functional, cell-based
Procedure, shortened: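 PBMCs isolated from buffy coats (blood diluted 1:1 with saline, Lymphoprep). Supernatant TNF-α measured by TR-FRET (665/620 nm). IC₅₀ taken from inhibition curves, with LPS-stimulated and unstimulated wells as controls.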

[3] = molecular target: Phosphodiesterase 1 (Homo sapiens) (UniProt P54750+Q01064+Q14123); assay: Inhibition of PDE1 (unknown origin) at 1 uM; format: protein assay
[4] = molecular target: cGMP-dependent 3',5'-cyclic phosphodiesterase (Homo sapiens) (UniProt O00408); assay: Inhibition of PDE2 (unknown origin) at 1 uM
Chain of cGMP-dependent 3',5'-cyclic phosphodiesterase (Homo sapiens) (O00408 whole entry): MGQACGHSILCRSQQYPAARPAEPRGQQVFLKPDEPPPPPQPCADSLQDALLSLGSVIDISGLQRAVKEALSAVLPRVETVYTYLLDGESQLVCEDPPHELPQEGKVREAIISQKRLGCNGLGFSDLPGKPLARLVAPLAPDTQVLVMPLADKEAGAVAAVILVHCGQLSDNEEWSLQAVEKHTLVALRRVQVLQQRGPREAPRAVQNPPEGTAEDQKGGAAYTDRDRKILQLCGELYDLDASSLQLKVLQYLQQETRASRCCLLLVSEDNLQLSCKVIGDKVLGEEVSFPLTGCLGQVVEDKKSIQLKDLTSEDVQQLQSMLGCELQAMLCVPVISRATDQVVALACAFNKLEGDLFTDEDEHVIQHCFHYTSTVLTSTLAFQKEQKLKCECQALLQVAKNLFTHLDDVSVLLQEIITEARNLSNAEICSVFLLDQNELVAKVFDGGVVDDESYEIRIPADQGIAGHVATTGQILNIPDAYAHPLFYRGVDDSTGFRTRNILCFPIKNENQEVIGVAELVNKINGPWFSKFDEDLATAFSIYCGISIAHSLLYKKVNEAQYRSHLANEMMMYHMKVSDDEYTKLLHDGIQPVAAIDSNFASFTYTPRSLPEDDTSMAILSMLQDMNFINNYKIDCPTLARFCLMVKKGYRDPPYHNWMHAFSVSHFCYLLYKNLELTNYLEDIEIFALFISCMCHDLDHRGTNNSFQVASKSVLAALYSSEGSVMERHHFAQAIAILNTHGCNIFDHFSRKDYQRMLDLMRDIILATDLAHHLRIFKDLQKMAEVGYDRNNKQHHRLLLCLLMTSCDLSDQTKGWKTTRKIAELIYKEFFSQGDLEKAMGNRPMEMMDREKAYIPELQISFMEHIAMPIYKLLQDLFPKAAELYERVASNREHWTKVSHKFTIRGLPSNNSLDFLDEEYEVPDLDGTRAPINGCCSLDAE

[5] = molecular target: Phosphodiesterase 3 (Homo sapiens) (UniProt Q14432+Q13370); assay: Inhibition of PDE3 (unknown origin) at 1 uM; format: protein assay
[6] = molecular target: High affinity cGMP-specific 3',5'-cyclic phosphodiesterase 9A (Homo sapiens) (UniProt O76083); assay: Inhibition of PDE9 (unknown origin) at 1 uM
Chain of High affinity cGMP-specific 3',5'-cyclic phosphodiesterase 9A (Homo sapiens) (O76083 whole entry): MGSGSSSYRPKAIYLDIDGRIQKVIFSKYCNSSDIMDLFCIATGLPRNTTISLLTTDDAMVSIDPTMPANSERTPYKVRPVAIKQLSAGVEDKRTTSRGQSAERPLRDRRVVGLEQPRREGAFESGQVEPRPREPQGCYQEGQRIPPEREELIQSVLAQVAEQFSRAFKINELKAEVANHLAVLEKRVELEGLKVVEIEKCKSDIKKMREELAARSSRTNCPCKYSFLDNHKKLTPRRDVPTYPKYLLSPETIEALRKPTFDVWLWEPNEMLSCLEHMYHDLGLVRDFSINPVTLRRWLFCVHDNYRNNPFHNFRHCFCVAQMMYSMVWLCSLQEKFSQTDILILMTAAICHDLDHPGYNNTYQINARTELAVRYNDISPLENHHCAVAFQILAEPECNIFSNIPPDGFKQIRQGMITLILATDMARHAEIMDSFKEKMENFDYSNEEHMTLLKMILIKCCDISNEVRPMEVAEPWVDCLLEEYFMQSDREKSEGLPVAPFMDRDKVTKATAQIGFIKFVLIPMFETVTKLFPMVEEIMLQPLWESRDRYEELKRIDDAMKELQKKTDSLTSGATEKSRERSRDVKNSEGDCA

[7] = molecular target: cGMP-specific 3',5'-cyclic phosphodiesterase (Homo sapiens) (UniProt O76074); assay: Inhibition of PDE5 (unknown origin) at 1 uM
[8] = molecular target: High affinity 3',5'-cyclic-AMP phosphodiesterase 7A (Homo sapiens) (UniProt Q13946); assay: Inhibition of PDE7 (unknown origin) at 1 uM
[9] = molecular target: Phosphodiesterase 8 (Homo sapiens) (UniProt O95263+O60658); assay: Inhibition of PDE8 (unknown origin) at 1 uM; format: protein assay
Chain of Phosphodiesterase 8 (Homo sapiens) (O60658 whole entry, looked up): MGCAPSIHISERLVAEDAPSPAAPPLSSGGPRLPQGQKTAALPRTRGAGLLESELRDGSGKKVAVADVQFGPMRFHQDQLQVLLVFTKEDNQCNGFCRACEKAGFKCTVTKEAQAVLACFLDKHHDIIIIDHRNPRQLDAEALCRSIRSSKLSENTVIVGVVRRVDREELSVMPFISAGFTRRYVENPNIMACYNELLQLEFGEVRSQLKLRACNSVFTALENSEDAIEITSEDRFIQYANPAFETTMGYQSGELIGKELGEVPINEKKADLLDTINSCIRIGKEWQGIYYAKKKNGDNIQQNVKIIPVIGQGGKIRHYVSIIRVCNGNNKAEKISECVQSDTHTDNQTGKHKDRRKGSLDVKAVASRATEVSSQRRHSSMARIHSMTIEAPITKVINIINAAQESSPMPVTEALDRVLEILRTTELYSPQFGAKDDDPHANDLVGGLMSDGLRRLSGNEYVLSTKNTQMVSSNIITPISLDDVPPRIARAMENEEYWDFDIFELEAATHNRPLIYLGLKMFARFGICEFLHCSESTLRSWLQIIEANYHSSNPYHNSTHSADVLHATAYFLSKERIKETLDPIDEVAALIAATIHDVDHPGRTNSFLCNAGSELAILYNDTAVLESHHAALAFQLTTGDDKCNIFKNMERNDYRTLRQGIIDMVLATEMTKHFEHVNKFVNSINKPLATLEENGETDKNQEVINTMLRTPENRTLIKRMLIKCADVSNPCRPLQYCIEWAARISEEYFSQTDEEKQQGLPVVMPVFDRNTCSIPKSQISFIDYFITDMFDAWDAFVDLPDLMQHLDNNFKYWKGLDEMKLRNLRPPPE
Chain of Phosphodiesterase 8 (Homo sapiens) (O95263 whole entry, looked up): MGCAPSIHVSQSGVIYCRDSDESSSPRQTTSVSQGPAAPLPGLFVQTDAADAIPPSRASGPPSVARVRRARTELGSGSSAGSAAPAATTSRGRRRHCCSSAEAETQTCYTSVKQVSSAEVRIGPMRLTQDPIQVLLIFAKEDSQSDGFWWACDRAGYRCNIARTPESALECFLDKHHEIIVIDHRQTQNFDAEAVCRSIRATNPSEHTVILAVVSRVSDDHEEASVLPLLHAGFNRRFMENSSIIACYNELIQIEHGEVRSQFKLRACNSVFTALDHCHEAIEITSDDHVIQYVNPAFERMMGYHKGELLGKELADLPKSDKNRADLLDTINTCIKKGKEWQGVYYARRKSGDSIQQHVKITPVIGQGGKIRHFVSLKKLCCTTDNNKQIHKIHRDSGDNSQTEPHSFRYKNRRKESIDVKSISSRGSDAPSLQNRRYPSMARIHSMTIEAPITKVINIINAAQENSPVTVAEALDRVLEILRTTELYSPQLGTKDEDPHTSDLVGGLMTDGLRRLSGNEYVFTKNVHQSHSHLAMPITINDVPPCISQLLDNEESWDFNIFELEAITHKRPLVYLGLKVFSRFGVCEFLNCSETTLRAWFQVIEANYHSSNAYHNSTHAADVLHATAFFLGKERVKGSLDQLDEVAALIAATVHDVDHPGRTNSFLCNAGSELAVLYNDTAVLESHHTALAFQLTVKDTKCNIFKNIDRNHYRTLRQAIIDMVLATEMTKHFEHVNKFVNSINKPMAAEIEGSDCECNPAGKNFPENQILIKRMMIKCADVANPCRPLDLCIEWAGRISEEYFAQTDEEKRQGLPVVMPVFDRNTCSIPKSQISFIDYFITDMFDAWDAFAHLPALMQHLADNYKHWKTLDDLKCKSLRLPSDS

[10] = molecular target: cAMP and cAMP-inhibited cGMP 3',5'-cyclic phosphodiesterase 10A (Homo sapiens) (UniProt Q9Y233); assay: Inhibition of PDE10 (unknown origin) at 1 uM
[11] = molecular target: Dual 3',5'-cyclic-AMP and -GMP phosphodiesterase 11A (Homo sapiens) (UniProt Q9HCR9); assay: Inhibition of PDE11 (unknown origin) at 1 uM
Chain of Dual 3',5'-cyclic-AMP and -GMP phosphodiesterase 11A (Homo sapiens) (Q9HCR9 whole entry, looked up): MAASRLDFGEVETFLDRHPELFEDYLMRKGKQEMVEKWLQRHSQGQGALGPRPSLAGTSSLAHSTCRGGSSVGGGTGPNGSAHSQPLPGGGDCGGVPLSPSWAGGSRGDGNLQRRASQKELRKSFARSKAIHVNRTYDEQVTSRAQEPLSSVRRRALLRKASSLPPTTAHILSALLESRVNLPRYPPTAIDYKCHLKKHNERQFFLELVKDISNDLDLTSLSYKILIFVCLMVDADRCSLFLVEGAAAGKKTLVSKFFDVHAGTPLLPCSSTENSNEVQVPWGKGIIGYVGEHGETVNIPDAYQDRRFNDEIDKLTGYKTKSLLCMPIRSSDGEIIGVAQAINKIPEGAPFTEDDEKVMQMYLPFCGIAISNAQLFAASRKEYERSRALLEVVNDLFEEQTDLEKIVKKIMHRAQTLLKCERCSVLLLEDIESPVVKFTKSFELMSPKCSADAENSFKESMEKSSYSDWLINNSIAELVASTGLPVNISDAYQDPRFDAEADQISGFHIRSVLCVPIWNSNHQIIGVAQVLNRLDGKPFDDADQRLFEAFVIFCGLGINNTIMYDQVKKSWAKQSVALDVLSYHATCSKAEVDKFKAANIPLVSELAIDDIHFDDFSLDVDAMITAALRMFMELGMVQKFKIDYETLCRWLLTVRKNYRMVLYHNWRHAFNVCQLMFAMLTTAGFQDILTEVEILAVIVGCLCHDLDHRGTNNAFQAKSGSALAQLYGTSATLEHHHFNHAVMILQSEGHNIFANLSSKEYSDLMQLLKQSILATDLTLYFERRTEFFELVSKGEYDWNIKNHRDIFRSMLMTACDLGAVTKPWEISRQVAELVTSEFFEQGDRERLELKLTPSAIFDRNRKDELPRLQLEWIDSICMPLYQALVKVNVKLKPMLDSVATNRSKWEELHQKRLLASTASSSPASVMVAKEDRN

[12] = Genotoxicity in p53 competent human TK6 cells after 24 hrs by GreenScreen HC assay; format: toxicity, cell-based; conditions: tk6, 24 h
[13] = tested on: Mus musculus; assay: Antiinflammatory activity in topical allergic contact dermatitis mouse model assessed as inhibition of TNFalpha in tissue compound administered topically; format: functional, organism-based
[14] = tested on: Mus musculus; assay: Antiinflammatory activity in topical allergic contact dermatitis mouse model assessed as inhibition of TNFalpha in tissue at 0.001 mg administered topically; format: functional
[15] = tested on: Mus musculus; assay: Antiinflammatory activity in topical allergic contact dermatitis mouse model assessed as inhibition of TNFalpha in tissue at 0.01 mg administered topically; format: functional
[16] = tested on: Mus musculus; assay: Antiinflammatory activity in topical allergic contact dermatitis mouse model assessed as inhibition of TNFalpha in tissue at 0.1 mg administered topically; format: functional
[17] = Solubility of the compound in 0.067 M phosphate buffer at pH 7.4; format: physicochemical
Procedure, shortened: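 Compound shaken in 0.067 M phosphate buffer, pH 7.4, for 24 h at room temperature; after centrifugation, supernatant concentration determined by HPLC.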

[18] = Solubility of the compound in 20 % hydroxypropyl-beta-cyclodextrin in water after 1 hr at room temperature; format: physicochemical
Procedure, shortened: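 Compound shaken in the vehicle for 1 h at room temperature, centrifuged, and the supernatant concentration determined by HPLC.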

[19] = Solubility of the compound in medium chain triglyceride; format: physicochemical
Procedure, shortened: (§1)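 Compound shaken in each vehicle for 24 h at room temperature, centrifuged, and the supernatant concentration determined by HPLC.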

[20] = Solubility of the compound in propylene glycol; format: physicochemical; procedure, shortened: as §1
[21] = Solubility of the compound in propylene glycol-water at 25:75 ratio after 24 hrs at room temperature; format: physicochemical; conditions: propylene glycol-water 25:75; procedure, shortened: as §1
[22] = Solubility of the compound in propylene glycol-water at 50:50 ratio after 24 hrs at room temperature; format: physicochemical; conditions: propylene glycol-water 50:50; procedure, shortened: as §1
[23] = Solubility of the compound in propylene glycol-water at 75:25 ratio after 24 hrs at room temperature; format: physicochemical; conditions: propylene glycol-water 75:25; procedure, shortened: as §1
[24] = Toxicity in iv dosed ferret assessed as emesis measured up to 2 hrs post dose; format: organism-based, Mustela putorius furo; conditions: in vivo
Procedure, shortened: (§2)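 Ferrets dosed iv at 0.03–1.0 mg/kg alongside vehicle groups, then observed for 2 h. Recorded: emetic episodes and prodromic signs of nausea, number of animals retching and vomiting, latency to first retch and vomit, and counts of retches and vomits.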

[25] = Toxicity in iv dosed ferret assessed as signs of nausea measured up to 2 hrs post dose; format: organism-based, Mustela putorius furo; conditions: in vivo; procedure, shortened: as §2
[26] = Cmax in human at 2.5 mg/g cream administered as single topical dose up to 7 % body surface area; format: ADME, organism-based; set-up: dose 2.5 mg/g; conditions: in vivo, 2500 mg/kg
Procedure, shortened: (§3)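 Healthy subjects, n = 6 per group, each given a single cutaneous dose of 2.5 mg/g cream. Treated body surface area was escalated (7, 14, 30, 53%) while the amount of cream per cm² was held constant. Plasma Cmax and AUC0–48h are reported as geometric means.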

[27] = AUC (0 to 48 hrs) in human at 2.5 mg/g cream administered as single topical dose up to 7 % body surface area; format: ADME, organism-based; set-up: dose 2.5 mg/g, time < 48 hr; conditions: plasma, 2500 mg/kg; procedure, shortened: as §3
[28] = Cmax in human at 2.5 mg/g cream administered as single topical dose up to 14 % body surface area; format: ADME, organism-based; set-up: dose 2.5 mg/g; conditions: in vivo, 2500 mg/kg; procedure, shortened: as §3
[29] = AUC (0 to 48 hrs) in human at 2.5 mg/g cream administered as single topical dose up to 14 % body surface area; format: ADME, organism-based; set-up: time < 48 hr, dose 2.5 mg/g; conditions: plasma, 2500 mg/kg; procedure, shortened: as §3
[30] = Cmax in human at 2.5 mg/g cream administered as single topical dose up to 30 % body surface area; format: ADME, organism-based; set-up: dose 2.5 mg/g; conditions: in vivo, 2500 mg/kg; procedure, shortened: as §3
[31] = AUC (0 to 48 hrs) in human at 2.5 mg/g cream administered as single topical dose up to 30 % body surface area; format: ADME, organism-based; set-up: time < 48 hr, dose 2.5 mg/g; conditions: plasma, 2500 mg/kg; procedure, shortened: as §3
[32] = Cmax in human at 2.5 mg/g cream administered as single topical dose up to 53 % body surface area; format: ADME, organism-based; set-up: dose 2.5 mg/g; conditions: in vivo, 2500 mg/kg; procedure, shortened: as §3
[33] = AUC (0 to 48 hrs) in human at 2.5 mg/g cream administered as single topical dose up to 53 % body surface area; format: ADME, organism-based; set-up: time < 48 hr, dose 2.5 mg/g; conditions: plasma, 2500 mg/kg; procedure, shortened: as §3
[34] = tested on: Homo sapiens; assay: Toxicity in human assessed as emesis at 2.5 mg/g cream administered as single topical dose up to 7 to 53 % body surface area; format: organism-based; conditions: in vivo, topical_or_ocular
Procedure, shortened: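 First-in-man safety, tolerability and pharmacokinetic study with single ascending and multiple cutaneous doses of 2.5 mg/g cream. Dose was escalated by enlarging the treated body surface area up to 53%, and emesis cases were recorded.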

## COc1ccc(C(=O)Cc2c(Cl)cncc2Cl)c(OCC(=O)N(C)c2ccccc2)c1OC
[1]
  IC50: 61 nM
[2]
  IC50: 113 nM

## COc1ccc(C(=O)Cc2c(Cl)cncc2Cl)c(OCC(=O)O)c1OC
[1]
  IC50: 3760 nM
[2]
  IC50: > 10000 nM
[3]
  inhibition: < 10%
[4]
  inhibition: < 10%
[5]
  inhibition: < 10%
[6]
  inhibition: < 10%
[7]
  inhibition: < 10%
[8]
  inhibition: < 10%
[9]
  inhibition: < 10%
[10]
  inhibition: < 10%
[11]
  inhibition: < 10%

## COc1ccc(C(=O)Cc2c(Cl)cncc2Cl)cc1OC
[1]
  IC50: 13 nM
[2]
  IC50: 11 nM

## COCCNC(=O)COc1c(C(=O)Cc2c(Cl)cncc2Cl)ccc(OC)c1OC
[1]
  IC50: 13 nM
[2]
  IC50: 17 nM
[12]
  Activity: Non-toxic

## COc1ccc(C(=O)Cc2c(Cl)cncc2Cl)c(OCCc2ccc(O)cc2)c1OC
[1]
  IC50: 8 nM
[2]
  IC50: 30 nM

## COc1ccc(C(=O)Cc2c(Cl)cncc2Cl)c(OCC(N)=O)c1OC
[1]
  IC50: 20 nM
[2]
  IC50: 55 nM

## COc1ccc(C(=O)Cc2c(Cl)cncc2Cl)c(OCC(=O)Nc2ccccc2)c1OC
[1]
  IC50: 1 nM
[2]
  IC50: 4 nM

## CCCNC(=O)COc1c(C(=O)Cc2c(Cl)cncc2Cl)ccc(OC)c1OC
[1]
  IC50: 5 nM
[2]
  IC50: 16 nM
[13]
  inhibition: Dose-dependent effect
[14]
  inhibition (INH): 33%
[15]
  inhibition (INH): 91%
[16]
  inhibition (INH): 100%
[3]
  inhibition: < 10%
[4]
  inhibition: < 10%
[5]
  inhibition: < 10%
[6]
  inhibition: < 10%
[7]
  inhibition: < 10%
[8]
  inhibition: < 10%
[9]
  inhibition: < 10%
[10]
  inhibition: < 10%
[11]
  inhibition: < 10%
[17]
  solubility: 14 µg/mL (≈ 31.7 µM)
[18]
  solubility at 1 h: 220 µg/mL (≈ 499 µM)
[19]
  solubility: 6700 µg/mL (≈ 15200 µM)
[20]
  solubility: 24000 µg/mL (≈ 54400 µM)
[21]
  solubility at 24 h: 135 µg/mL
[22]
  solubility at 24 h: 1300 µg/mL
[23]
  solubility at 24 h: 5600 µg/mL
[24]
  MTD at 2 h: 1 mg/kg
[25]
  MTD at 2 h: 1 mg/kg
[26]
  Cmax: 0.279 ng/mL
[27]
  AUC(0-t) at 48 h: 5.45 ng·h/mL
[28]
  Cmax: 0.754 ng/mL
[29]
  AUC(0-t) at 48 h: 14.9 ng·h/mL
[30]
  Cmax: 2.39 ng/mL
[31]
  AUC(0-t) at 48 h: 49.2 ng·h/mL
[32]
  Cmax: 5.07 ng/mL
[33]
  AUC(0-t) at 48 h: 100 ng·h/mL
[34]
  Activity: Non-toxic

## COc1ccc(C(=O)Cc2c(Cl)cncc2Cl)c(OCCCc2ccccc2)c1OC
[1]
  IC50: 45 nM
[2]
  IC50: 230 nM

## COc1ccc(C(=O)Cc2c(Cl)cncc2Cl)c(OCc2ccccc2)c1OC
[1]
  IC50: 63 nM
[2]
  IC50: 159 nM

## COc1ccc(C(=O)Cc2c(Cl)cncc2Cl)c(OC)c1OCC1CC1
[1]
  IC50: 212 nM
[2]
  IC50: 564 nM

## COc1ccc(C(=O)Nc2c(Cl)cncc2Cl)cc1OC1CCCC1 [PICLAMILAST]
[17]
  solubility: 1 µg/mL (≈ 2.62 µM)
[18]
  solubility at 1 h: 190 µg/mL (≈ 498 µM)
[19]
  solubility: 2000 µg/mL (≈ 5250 µM)
[20]
  solubility: 3300 µg/mL (≈ 8660 µM)

## CCOc1c(OC)ccc(C(=O)Cc2c(Cl)cncc2Cl)c1OC
[1]
  IC50: 81 nM
[2]
  IC50: 259 nM
